Tests used:
Type in all cases: functional, cell-based
[1] = molecular target: T1, Sulfonylurea receptor 1, Kir6.2 (Homo sapiens) (UniProt Q14654+Q09428); experiment: Antiarrhythmic effect in hSUR1/hKir6.2 (pancreatic KATP channel) transfected in CHO cells at a dose of 1 uM; details: at 1 µM
Method in brief: (§1)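 CHO cells stably expressing SUR1/Kir6.2, seeded the day before and washed three times in PBS. Loaded with voltage dye DiBAC4(3), added as a 10 µM solution, with diazoxide, added as a 400 µM solution, both in PBS; 30 min at 37 °C. Compound added after 4 min of baseline. Fluorescence read with 488 nm excitation every 20 s for 20 min. Mean of at least four experiments.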

[2] = molecular target: T1, Sulfonylurea receptor 1, Kir6.2 (Homo sapiens); experiment: Antiarrhythmic effect in hSUR1/hKir6.2 (pancreatic KATP channel) transfected in CHO cells at a dose of 0.1 uM; details: at 0.1 µM; method in brief: as §1
[3] = molecular target: T1, Sulfonylurea receptor 1, Kir6.2 (Homo sapiens); experiment: Antiarrhythmic effect in hSUR1/hKir6.2 (pancreatic KATP channel) transfected in CHO cells at a dose of 10 uM; details: at 10 µM; method in brief: as §1
[4] = molecular target: T1, Sulfonylurea receptor 1, Kir6.2 (Homo sapiens); experiment: Antiarrhythmic effect in hSUR1/hKir6.2 (pancreatic KATP channel) transfected in CHO cells at 3 nM
Method in brief: (§2)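 CHO cells stably expressing SUR1/Kir6.2, seeded the day before and washed three times with PBS. Loaded with DiBAC4(3) plus diazoxide in PBS for 30 min at 37 °C. Membrane-potential fluorescence read with 488 nm excitation; compound added at 4 min, then readings every 20 s for 20 min. Mean of at least four experiments.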

[5] = molecular target: T1, Sulfonylurea receptor 1, Kir6.2 (Homo sapiens); experiment: Antiarrhythmic effect in hSUR1/hKir6.2 (pancreatic KATP channel) transfected in CHO cells at 1 nM; method in brief: as §2

Row | Structure (SMILES) | inhibition [1] [%] | inhibition [2] [%] | inhibition [3] [%] | inhibition [4] [%] | inhibition [5] [%]
1 | CNC(=O)NS(=O)(=O)c1cc2c(cc1OC)OCCC2CNC(=O)c1cc(Cl)ccc1OC (single isomer, unassigned; (-)) | 14.2 | 2.5 | 105 |  | 
2 | CN/C(S)=N/S(=O)(=O)c1cc(CCNC(=O)c2cc(Cl)ccc2OC)ccc1S(C)(=O)=O | 1.1 | 1.8 | 16.4 |  | 
3 | CN/C(S)=N/S(=O)(=O)c1cc(CCNC(=O)c2cc(Cl)ccc2OC)ccc1OC(C)C | 27.4 | -4.7 | 81.1 |  | 
4 | CCOc1ccc(CCNC(=O)c2cc(Cl)ccc2OC)cc1S(=O)(=O)/N=C(\S)NC | 16.3 | -2.7 | 75.4 |  | 
5 | C#Cc1ccc(CCNC(=O)c2cc(Cl)ccc2OC)cc1S(=O)(=O)/N=C(\S)NC | 3.4 | 3.3 | 27.6 |  | 
6 | CN/C(S)=N/S(=O)(=O)c1cc(CCNC(=O)c2cc(Cl)ccc2OC)ccc1N1CCOCC1 | 26.7 | -1.6 | 89.1 |  | 
7 | CNC(=O)NS(=O)(=O)c1ccc(CCNC(=O)c2cc(Cl)ccc2OC)cc1 | 62.8 | -0.7 | 86.3 |  | 
8 | COc1ccc(Cl)cc1C(=O)NCCc1ccc(OC)c(S(=O)(=O)NC(=O)NC2CCCCC2)c1 | 92.8 | 65.5 | 81.7 |  | 
9 | CNC(=O)NS(=O)(=O)c1cc(CCNC(=O)c2cc(Cl)ccc2OC)ccc1OC | -1.3 | -2.8 | 43.9 |  | 
10 | CN/C(S)=N/S(=O)(=O)c1cc(CCNC(=O)c2cc(Cl)ccc2OC)ccc1SC | 15.2 | -2.1 | 81.4 |  | 
11 | CN/C(S)=N/S(=O)(=O)c1cc(CCNC(=O)c2cc(Cl)ccc2OC)ccc1C | 21 | 1.9 | 74.8 |  | 
12 | CCc1ccc(CCNC(=O)c2cc(Cl)ccc2OC)cc1S(=O)(=O)/N=C(\S)NC | 20.5 | 1.3 | 92.9 |  | 
13 | CNC(=O)NS(=O)(=O)c1cc(CCNC(=O)c2cc(Cl)ccc2OC)c(OC)cc1OC | 2.8 | -0.6 | 13.5 |  | 
14 | CN/C(S)=N/S(=O)(=O)c1cc(CCNC(=O)c2cc(Cl)ccc2OC)ccc1OC(F)(F)F | 6 | 0.8 | 64.9 |  | 
15 | CN/C(S)=N/S(=O)(=O)c1cc2c(cc1OC)OCCC2CNC(=O)c1cc(Cl)ccc1OC (single isomer, unassigned; (+)) | 3.6 | -3.9 | 70.7 |  | 
16 | CN/C(S)=N/S(=O)(=O)c1cc(CCNC(=O)c2cc(Cl)ccc2OC)cc(OC)c1OC | -2.12 | -3.8 | -2.34 |  | 
17 | C=CCOc1ccc(CCNC(=O)c2cc(Cl)ccc2OC)cc1S(=O)(=O)/N=C(\S)NC | 31.8 | 1.7 | 94 |  | 
18 | CN/C(S)=N/S(=O)(=O)c1cc2c(cc1OC)OCCC2CNC(=O)c1cc(Cl)ccc1OC (single isomer, unassigned; (-)) | 63 | 6.8 | 75.7 |  | 
19 | CNC(=O)NS(=O)(=O)c1cc2c(cc1OC)OCCC2CNC(=O)c1cc(Cl)ccc1OC (single isomer, unassigned; (+)) | 1 | 2 | 0.3 |  | 
20 | CN/C(S)=N/S(=O)(=O)c1cc(CCNC(=O)c2cc(Cl)ccc2OC)ccc1C(C)C | 29.3 | 12 | 92.4 |  | 
21 | CN/C(S)=N/S(=O)(=O)c1cccc(CCNC(=O)c2cc(Cl)ccc2OC)c1 | 1.9 | -4.1 | 52.7 |  | 

Row | Structure (SMILES) | inhibition [1] [%] | inhibition [2] [%] | inhibition [3] [%] | inhibition [4] [%] | inhibition [5] [%]
22 | CN/C(S)=N/S(=O)(=O)c1cc(CCNC(=O)c2cc(Cl)ccc2OC)c(C)c(C)c1OC | 6.1 | 0.8 | 64.9 |  | 
23 | CNC(=S)NS(=O)(=O)c1cc(CCNC(=O)c2cc(Cl)ccc2OC)ccc1OC | 24.3 | 5 | 83.8 |  | 
24 | CCCOc1ccc(CCNC(=O)c2cc(Cl)ccc2OC)cc1S(=O)(=O)/N=C(\S)NC | 63.6 | 4.2 | 103 |  | 
25 | CCCc1ccc(CCNC(=O)c2cc(Cl)ccc2OC)cc1S(=O)(=O)/N=C(\S)NC | 41.5 | 2.3 | 97.1 |  | 
26 | CN/C(S)=N/S(=O)(=O)c1cc(CCNC(=O)c2cc(Cl)ccc2OC)ccc1Br | 2.2 | 3.3 | 67.7 |  | 
27 | CN/C(S)=N/S(=O)(=O)c1cc(CCNC(=O)c2cc(Cl)ccc2OC)c(OC)cc1OC | 0.7 | -1 | 30.5 |  | 
28 | CN/C(S)=N/S(=O)(=O)c1cc(CCNC(=O)c2cc(Cl)ccc2OC)ccc1OCCOCCOC | 45.5 | 1 | 96.4 |  | 
29 | COc1ccc(Cl)cc1C(=O)NCCc1ccc(S(=O)(=O)NC(=O)NC2CCCCC2)cc1 |  |  |  | 73.3 | 24
30 | CN/C(S)=N/S(=O)(=O)c1cc(CCNC(=O)c2cc(Cl)ccc2OC)ccc1-c1ccco1 | 16 | -2.6 | 82.7 |  | 
31 | COc1ccc(Cl)cc1C(=O)NCCc1ccc(OC)c(S(=O)(=O)/N=C(\S)NC2CCCCC2)c1 | 87.6 | 20.5 | 122 |  | 
32 | CN/C(S)=N/S(=O)(=O)c1cc(CCNC(=O)c2cc(Cl)ccc2OC)ccc1F | -1.3 | -3.9 | 18.1 |  | 
33 | CN/C(S)=N/S(=O)(=O)c1cc(CCNC(=O)c2cc(Cl)ccc2OC)ccc1-c1cccnc1 | 10.2 | 4.4 | 62.3 |  | 
34 | CN/C(S)=N/S(=O)(=O)c1cc(CCNC(=O)c2cc(Cl)ccc2OC)ccc1I | 19.2 | 1.7 | 89.2 |  | 
35 | CN/C(S)=N/S(=O)(=O)c1cc(CCNC(=O)c2cc(Cl)ccc2OC)c(OC)c(C)c1OC | 6.7 | -2 | 47.8 |  | 
36 | CN/C(S)=N/S(=O)(=O)c1cc(CCNC(=O)c2cc(Cl)ccc2OC)ccc1-c1ccccn1 | 24.4 | 6.6 | 91.4 |  | 
37 | CN/C(S)=N/S(=O)(=O)c1cc(CCNC(=O)c2cc(Cl)ccc2OC)ccc1Cl | 2.8 | 2.3 | 40.1 |  | 
38 | CN/C(S)=N/S(=O)(=O)c1cc(CCNC(=O)c2cc(Cl)ccc2OC)ccc1OCCOC | 26.2 | 12.5 | 49.5 |  | 
39 | CN/C(S)=N/S(=O)(=O)c1cc(CCNC(=O)c2cc(Cl)ccc2OC)ccc1-c1ccccc1 | 33 | 9.4 | 67.7 |  | 
40 | CN/C(S)=N/S(=O)(=O)c1cc(CCNC(=O)c2cc(Cl)ccc2OC)ccc1[S+](C)[O-] (stereo not given) | 2.4 | 1.9 | 17.6 |  | 
41 | COc1ccc(Cl)cc1C(=O)NCCc1ccc(OC)c(S(=O)(=O)NC(=O)N(C)C)c1 | -3.2 | -3.6 | 25 |  | 
42 | COc1ccc(Cl)cc1C(=O)NCCc1ccc(OC)c(S(=O)(=O)/N=C(/N)S)c1 | 11.2 | 1.6 | 64.7 |  | 
